How the values were obtained:
Mus musculus [1] = assay: Antialzheimer activity in APP51/16 transgenic mouse expressing human APP51/16Npa and mouse Thy1 assessed as reduction in brain C99 level reduction at 180 umol/kg, po measured 4 hrs post dosing; assay type: functional; design: scale not given: the % may be the effect or the level left
Summary of the method: (§1)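 Hemizygous APP51/16 mice (human APP751 wild-type under murine Thy-1 cassette, C57BL/6 background) gavaged (10 mL/kg), decapitated at 4 h. Forebrain homogenized in TBS with protease inhibitors, 1% TX-100 extract, spun 100000 rpm 30 min 4 °C. Aβ40 by 6E10 electrochemiluminescence immunoassay against spiked nontransgenic extract standards; C99 by APP-C8 western blot, densitometry. Two-tailed Student's t test versus vehicle.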

MDR1 (human) [2] = assay: Apparent permeability across MDCK cells expressing human MDR1 at 5 uM after 2 hrs by LC-MS analysis; assay type: ADME, cell-based, Canis lupus familiaris; conditions: dog
Summary of the method: (§2)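 MDCK cells retrovirally transduced with human MDR1, seeded on transwells ≥3 days; bidirectional transport at 5 μM, 2 h, 37 °C, LC/MS quantitation. Papp = (dQ/dt)/(A·C0), A 0.11 cm2; ER = Papp B>A / Papp A>B. Means of at least three experiments.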

Cathepsin D = Cathepsin D (Homo sapiens, UniProt P07339); assay: Inhibition of human recombinant CatD using Mca-GKPILFFRLK(DNP)-dR-NH2 as substrate after 1 hr by fluorescence analysis
Cathepsin D, sequence (P07339 65-162 limits assumed): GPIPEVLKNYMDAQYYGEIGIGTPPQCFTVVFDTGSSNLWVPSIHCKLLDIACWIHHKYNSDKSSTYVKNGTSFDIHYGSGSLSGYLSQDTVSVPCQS
Cathepsin D, sequence (P07339 169-412 limits assumed): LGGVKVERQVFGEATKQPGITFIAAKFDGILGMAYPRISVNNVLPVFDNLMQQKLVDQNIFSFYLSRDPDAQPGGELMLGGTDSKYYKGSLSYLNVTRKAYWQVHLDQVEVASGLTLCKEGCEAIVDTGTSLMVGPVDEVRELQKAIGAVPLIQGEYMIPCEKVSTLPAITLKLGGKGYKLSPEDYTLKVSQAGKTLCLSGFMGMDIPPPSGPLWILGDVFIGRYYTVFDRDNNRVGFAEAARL

Mus musculus [3] = assay: Antialzheimer activity in APP51/16 transgenic mouse expressing human APP51/16Npa and mouse Thy1 assessed as reduction in amyloid beta (1 to 40) reduction at 180 umol/kg, po measured 4 hrs post dosing; assay type: functional; design: scale not given: the % may be the effect or the level left; summary of the method: as §1
[4] = Drug uptake in APP51/16 transgenic mouse blood at 180 umol/kg, po measured 4 hrs post dosing by LC/MS/MS analysis; assay type: ADME, organism-based; conditions: read-out: Drug uptake
Summary of the method: (§3)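 APP51/16 transgenic mice given oral gavage (10 mL/kg); blood and forebrain taken at 4 h postdose. Blood extracted by acetonitrile precipitation; brain homogenized in water, then acetonitrile-precipitated. LC-MS/MS quantitation against weighted linear calibration of analyte/internal standard area ratio.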

Brain [5] = assay: Drug uptake in APP51/16 transgenic mouse brain at 180 umol/kg, po measured 4 hrs post dosing by LC/MS/MS analysis; assay type: ADME, organism-based; conditions: in vivo; summary of the method: as §3
MDR1 (human) [6] = assay: Efflux ratio of permeability from basolateral to apical over apical to basolateral side of MDCK cells expressing human MDR1 at 5 uM after 2 hrs by LC/MS analysis; assay type: ADME, cell-based, Canis lupus familiaris; conditions: dog; summary of the method: as §2
Cytochrome P450 3A4 = Cytochrome P450 3A4 (Homo sapiens, UniProt P08684); assay: Inhibition of CYP3A4; assay type: ADME
Cytochrome P450 3A4, sequence (P08684 whole entry): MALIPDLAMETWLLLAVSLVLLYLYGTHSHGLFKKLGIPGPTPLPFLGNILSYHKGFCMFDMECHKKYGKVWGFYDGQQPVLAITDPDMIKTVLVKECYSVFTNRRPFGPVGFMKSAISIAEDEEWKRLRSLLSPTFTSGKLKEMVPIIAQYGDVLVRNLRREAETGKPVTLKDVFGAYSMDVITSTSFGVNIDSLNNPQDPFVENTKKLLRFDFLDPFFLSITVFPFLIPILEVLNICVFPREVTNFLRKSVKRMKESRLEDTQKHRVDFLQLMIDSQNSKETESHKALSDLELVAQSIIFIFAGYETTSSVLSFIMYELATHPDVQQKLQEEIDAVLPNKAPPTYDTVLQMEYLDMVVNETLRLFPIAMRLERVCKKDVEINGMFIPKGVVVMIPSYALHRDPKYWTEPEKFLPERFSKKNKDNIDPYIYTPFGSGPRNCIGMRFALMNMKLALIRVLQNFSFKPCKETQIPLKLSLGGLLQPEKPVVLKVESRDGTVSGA

Beta-secretase 1 [7] = target: T1, Beta-secretase 1 (Homo sapiens, UniProt P56817)
T1 sequence (P56817 whole entry): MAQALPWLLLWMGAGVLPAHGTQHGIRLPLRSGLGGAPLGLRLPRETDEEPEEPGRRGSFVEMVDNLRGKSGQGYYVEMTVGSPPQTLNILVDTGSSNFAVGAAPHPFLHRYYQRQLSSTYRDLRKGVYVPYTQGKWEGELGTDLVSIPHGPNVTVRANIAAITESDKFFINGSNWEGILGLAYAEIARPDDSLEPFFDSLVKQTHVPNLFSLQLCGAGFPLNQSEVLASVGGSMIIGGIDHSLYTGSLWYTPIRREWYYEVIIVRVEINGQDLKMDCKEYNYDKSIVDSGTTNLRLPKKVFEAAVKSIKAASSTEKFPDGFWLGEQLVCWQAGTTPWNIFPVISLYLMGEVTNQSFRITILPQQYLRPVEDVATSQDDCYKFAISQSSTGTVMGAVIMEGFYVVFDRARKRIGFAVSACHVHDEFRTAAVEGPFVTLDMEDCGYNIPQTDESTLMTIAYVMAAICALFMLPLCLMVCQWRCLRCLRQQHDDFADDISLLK

Beta-secretase 1 [8] = target: T1, Beta-secretase 1; assay: Inhibition of human BACE-1 mediated amyloid beta 40 release in Chinese hamster CHO cells expressing human wild-type APP
Homo sapiens = organism: Homo sapiens; assay: Selectivity index, ratio of IC50 for human recombinant CatD to IC50 for human recombinant BACE1
[9] = AUC (0 to infinity) in C57BL/6 mouse at 2 umol/kg, iv dosed in N-methyl pyrrolidone/blank plasma (10:90 v/v) by LC/MS/MS analysis; assay type: ADME, organism-based; design: dose 2 umol/kg, time infinity, route intravenous
Summary of the method: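 Male C57BL/6 mice got a single injection into the saphenous vein under light anaesthesia at 5 mL/kg. Blood was taken at 5 and 30 min and 1, 2, 4, 6 and 8 h (n = 3 per time). Blood was extracted by acetonitrile precipitation and quantified by LC-MS/MS against a weighted linear calibration. AUC came from noncompartmental analysis with 1/Y weighting.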

[10] = Volume of distribution at steady state in C57BL/6 mouse at 2 umol/kg, iv dosed in N-methyl pyrrolidone/blank plasma (10:90 v/v) by LC/MS/MS analysis; assay type: ADME, organism-based; conditions: read-out: Vdss
Summary of the method: (§4)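 Male C57BL/6 mice, saphenous vein injection under light anesthesia, 5 mL/kg. Blood at 5, 30 min and 1, 2, 4, 6, 8 h; brain at 5 min, 1, 4, 8 h; n = 3/time. LC-MS/MS after acetonitrile precipitation (brain water-homogenized). Noncompartmental analysis, 1/Y weighting, terminal slope from ≥3 points.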

[11] = Half life in C57BL/6 mouse at 2 umol/kg, iv dosed in N-methyl pyrrolidone/blank plasma (10:90 v/v) by LC/MS/MS analysis; assay type: ADME, organism-based; summary of the method: as §4
Brain [12] = assay: Drug uptake in C57BL/6 mouse brain at 60 umol/kg, po dosed in carboxymethyl cellulose 0.5% w/v in water/Tween 80 (99.5/0.5, v/v) measured 1 hr post dosing by LC/MS/MS analysis; assay type: ADME, organism-based; conditions: in vivo
Summary of the method: (§5)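 Male C57BL/6 mice dosed by oral gavage, 10 mL/kg. Blood sampled 0.25, 0.5, 1, 2, 4, 6 h; brain at 1 and/or 4 h; n = 3 per time. Blood acetonitrile-precipitated, brain water-homogenized then precipitated; LC-MS/MS with weighted linear calibration.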

[13] = Ratio of drug uptake in brain to blood in C57BL/6 mouse at 60 umol/kg, po dosed in carboxymethyl cellulose 0.5% w/v in water/Tween 80 (99.5/0.5, v/v) measured 1 hr post dosing by LC/MS/MS analysis; assay type: ADME, organism-based; summary of the method: as §5
[14] = Drug uptake in C57BL/6 mouse blood at 60 umol/kg, po dosed in carboxymethyl cellulose 0.5% w/v in water/Tween 80 (99.5/0.5, v/v) measured 4 hrs post dosing by LC/MS/MS analysis; assay type: ADME, organism-based; conditions: read-out: Drug uptake; summary of the method: as §5
[15] = Blood clearance in C57BL/6 mouse at 2 umol/kg, iv dosed in N-methyl pyrrolidone/blank plasma (10:90 v/v) by LC/MS/MS analysis; assay type: ADME, organism-based; summary of the method: as §4
[16] = Oral bioavailability in C57BL/6 mouse at 30 umol/kg dosed in carboxymethyl cellulose 0.5% w/v in water/Tween 80 (99.5/0.5, v/v) by LC/MS/MS analysis; assay type: ADME, organism-based; conditions: in vivo
Summary of the method: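 Oral gavage (10 mL/kg) to male C57BL/6 mice with iv reference segment (2 μmol/kg, NMP/blank plasma 10:90). Noncompartmental analysis of LC-MS/MS blood profiles, 1/Y weighting; %F = dose-normalized oral AUC / dose-normalized iv AUC × 100, assuming linear pharmacokinetics between doses.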

[17] = AUC (0 to infinity) in C57BL/6 mouse at 30 umol/kg, po dosed in carboxymethyl cellulose 0.5% w/v in water/Tween 80 (99.5/0.5, v/v) by LC/MS/MS analysis; assay type: ADME, organism-based; design: dose 30 umol/kg, route oral, time infinity; conditions: in vivo
Summary of the method: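 Male C57BL/6 mice were dosed by oral gavage at 10 mL/kg. Blood was sampled at 0.25, 0.5, 1, 2, 4 and 6 h postdose, extracted by acetonitrile precipitation and quantified by LC-MS/MS (typical LLOQ 0.4 ng/mL). AUCinf was obtained by noncompartmental analysis of concentration–time profiles, weighting 1/Y, with at least three terminal log-linear points.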

[18] = Drug uptake in C57BL/6 mouse blood at 60 umol/kg, po dosed in carboxymethyl cellulose 0.5% w/v in water/Tween 80 (99.5/0.5, v/v) measured 1 hr post dosing by LC/MS/MS analysis; assay type: ADME, organism-based; conditions: read-out: Drug uptake; summary of the method: as §5
Brain [19] = assay: Drug uptake in C57BL/6 mouse brain at 60 umol/kg, po dosed in carboxymethyl cellulose 0.5% w/v in water/Tween 80 (99.5/0.5, v/v) measured 4 hrs post dosing by LC/MS/MS analysis; assay type: ADME, organism-based; conditions: in vivo; summary of the method: as §5
[20] = Ratio of drug uptake in brain to blood in C57BL/6 mouse at 60 umol/kg, po dosed in carboxymethyl cellulose 0.5% w/v in water/Tween 80 (99.5/0.5, v/v) measured 4 hrs post dosing by LC/MS/MS analysis; assay type: ADME, organism-based; summary of the method: as §5

Papp at 2 h, 5 µM (MDR1 (human) [2]) [×10⁻⁶ cm/s] | IC50 (Cathepsin D) [nM] | efflux ratio at 2 h, 5 µM (MDR1 (human) [6]) | IC50 (Cytochrome P450 3A4) [nM] | IC50 (Beta-secretase 1 [7]) [nM] | Ratio IC50 (Homo sapiens) | Structure (SMILES) | further results
13 | 250 | – | – | – | – | COC[C@@H](Oc1cc(C[C@@H]2CS(=O)(=O)C[C@H](NCc3cccc(C(C)(C)C)c3)[C@H]2O)cc(F)c1N)C(F)(F)F | Activity (Mus musculus [1]): 48%; Activity (Mus musculus [3]): 31%; concentration at 4 h [4]: 7.3 µM; Drug uptake (Brain [5]): 1.9 nmol/g
38 | 3070 | 17 | 400 | 68 | – | CC(C)(C)c1ccnc(CN[C@H]2CS(=O)(=O)C[C@@H](Cc3cc(F)c(N)c(OC(C(F)(F)F)C(F)(F)F)c3)[C@@H]2O)c1 | –
16 | 2810 | 46 | 6700 | 36 | – | CC(C)(C)Cn1cc(CN[C@H]2CS(=O)(=O)C[C@@H](Cc3cc(F)c(N)c(OC(C(F)(F)F)C(F)(F)F)c3)[C@@H]2O)cn1 | –
11 | – | 23 | – | – | – | CCCN1CCC[C@@]12CCN([C@@H](C)C(=O)N[C@@H](Cc1ccccc1)[C@H](O)CNCc1cccc(C(C)C)c1)C2=O | IC50 (Beta-secretase 1 [8]): 10 nM
21 | 1510 | – | 700 | – | – | CC1(C)OCc2ccc(CN[C@H]3CS(=O)(=O)C[C@@H](Cc4cc(F)c(N)c(OC(C(F)(F)F)C(F)(F)F)c4)[C@@H]3O)cc21 | –
12 | 2530 | 6 | 9200 | 44 | – | Nc1c(F)cc(C[C@@H]2CS(=O)(=O)C[C@H](NCc3cccc(OC(F)(F)F)c3)[C@H]2O)cc1OC(C(F)(F)F)C(F)(F)F | –
7 | 5200 | 2 | – | 45 | > 100 | CCCOc1cc(C[C@@H]2CS(=O)(=O)C[C@H](NCc3cccc(C(C)(C)C)c3)[C@H]2O)ccc1N | –
18 | 1030 | 3 | – | 24 | 40 | CCOc1cc(C[C@@H]2CS(=O)(=O)C[C@H](NCc3cccc(C(C)(C)C)c3)[C@H]2O)cc(F)c1N | Activity (Mus musculus [1]): 54%; Activity (Mus musculus [3]): 34%; concentration at 4 h [4]: 9 µM; Drug uptake (Brain [5]): 3.1 nmol/g
17 | 2300 | 41 | – | 8 | > 100 | CCc1cc(C[C@@H]2CS(=O)(=O)C[C@H](NCc3cccc(C(C)(C)C)c3)[C@H]2O)cc(F)c1NC(C)=O | –
13 | 340 | 2 | – | 55 | 5 | CC(C)(C)c1cccc(CN[C@H]2CS(=O)(=O)C[C@@H](Cc3cc(F)c(N)c(Br)c3)[C@@H]2O)c1 | –
21 | 2520 | 1 | – | 350 | 5 | CC(C)(C)c1cccc(CN[C@H]2CS(=O)(=O)C[C@@H](Cc3ccc(N)c(F)c3)[C@@H]2O)c1 | –
2 | 290 | 1 | – | 670 | – | CCCOc1cccc(C[C@@H]2CS(=O)(=O)C[C@H](NCc3cccc(C(C)(C)C)c3)[C@H]2O)c1 (relative stereo) | –
2.5 | 1490 | 7 | – | 120 | – | CC(C)(C)c1cccc(CN[C@H]2CS(=O)(=O)C[C@@H](Cc3ccc4[nH]cc(CC(F)(F)F)c4c3)[C@@H]2O)c1 (racemic) | –
11 | 1320 | 30 | 2100 | 2 | – | CC(C)(O)c1cccc(CN[C@H]2CS(=O)(=O)C[C@@H](Cc3cc(F)c(N)c(OC(C(F)(F)F)C(F)(F)F)c3)[C@@H]2O)c1 | –
12 | 600 | 35 | 800 | 2 | – | CC(C)(CO)c1cccc(CN[C@H]2CS(=O)(=O)C[C@@H](Cc3cc(F)c(N)c(OC(C(F)(F)F)C(F)(F)F)c3)[C@@H]2O)c1 | –
7 | 2220 | 3 | – | 56 | – | CCCOc1cc(CC2CS(=O)(=O)CC(NCc3cccc(C(C)(C)C)c3)[C@H]2O)cc(F)c1N (single isomer, unassigned) | –
22 | 680 | 10 | – | 6 | > 100 | CC(C)(C)c1cccc(CN[C@H]2CS(=O)(=O)C[C@@H](Cc3cc(F)c(N)c(OCC(F)F)c3)[C@@H]2O)c1 | Activity (Mus musculus [1]): 32%; Activity (Mus musculus [3]): 18%; concentration at 4 h [4]: 12.2 µM; Drug uptake (Brain [5]): 2.1 nmol/g
26 | 2000 | 16 | – | 43 | – | CC(C)(C)c1cccc(CN[C@H]2CS(=O)(=O)C[C@@H](Cc3cc(F)c(N)c(OCCF)c3)[C@@H]2O)c1 | –
20 | 510 | 8 | 400 | 7 | – | CC(C)(C)Cc1cc(CN[C@H]2CS(=O)(=O)C[C@@H](Cc3cc(F)c(N)c(OC(C(F)(F)F)C(F)(F)F)c3)[C@@H]2O)no1 | –
13 | 720 | 2 | – | 140 | 5 | CC(C)(C)c1cccc(CN[C@H]2CS(=O)(=O)C[C@@H](Cc3ccc(N)c(Br)c3)[C@@H]2O)c1 | AUC(0-inf) [9]: 4.09 µM·h; Vd [10]: 1.6 L/kg; half-life [11]: 4 h; Drug uptake (Brain [12]): 2.17 nmol/g; Kp at 1 h [13]: 0.5; concentration at 4 h [14]: 2.98 µM; clearance [15]: 8.1 mL/min/kg; bioavailability [16]: 10%; AUC(0-inf) [17]: 6.43 µM·h; concentration at 1 h [18]: 4.07 µM; Drug uptake (Brain [19]): 1.92 nmol/g; Kp at 4 h [20]: 0.6

Reference: ChEMBL document CHEMBL2046351, “Discovery of cyclic sulfone hydroxyethylamines as potent and selective β-site APP-cleaving enzyme 1 (BACE1) inhibitors: structure-based design and in vivo reduction of amyloid β-peptides” (J Med Chem, 2012)
